Series [1] relates to MDA-MB-468. Description: Inhibition of PARP1/PI3Kalpha in human MDA-MB-468 cells assessed as down regulation of BRCA2 mRNA expression at 1 uM by RT-PCR analysis.
Series [2] concerns MDA-MB-468. Description: Inhibition of PARP1/PI3Kalpha in human MDA-MB-468 cells assessed as down regulation of BRCA1 mRNA expression at 1 uM by RT-PCR analysis.
For series [3], the target named is T1, Poly [ADP-ribose] polymerase 1 (Homo sapiens, UniProt P09874). The following applies: dose 10.0 nM.
T1 sequence (P09874 whole entry, canonical isoform): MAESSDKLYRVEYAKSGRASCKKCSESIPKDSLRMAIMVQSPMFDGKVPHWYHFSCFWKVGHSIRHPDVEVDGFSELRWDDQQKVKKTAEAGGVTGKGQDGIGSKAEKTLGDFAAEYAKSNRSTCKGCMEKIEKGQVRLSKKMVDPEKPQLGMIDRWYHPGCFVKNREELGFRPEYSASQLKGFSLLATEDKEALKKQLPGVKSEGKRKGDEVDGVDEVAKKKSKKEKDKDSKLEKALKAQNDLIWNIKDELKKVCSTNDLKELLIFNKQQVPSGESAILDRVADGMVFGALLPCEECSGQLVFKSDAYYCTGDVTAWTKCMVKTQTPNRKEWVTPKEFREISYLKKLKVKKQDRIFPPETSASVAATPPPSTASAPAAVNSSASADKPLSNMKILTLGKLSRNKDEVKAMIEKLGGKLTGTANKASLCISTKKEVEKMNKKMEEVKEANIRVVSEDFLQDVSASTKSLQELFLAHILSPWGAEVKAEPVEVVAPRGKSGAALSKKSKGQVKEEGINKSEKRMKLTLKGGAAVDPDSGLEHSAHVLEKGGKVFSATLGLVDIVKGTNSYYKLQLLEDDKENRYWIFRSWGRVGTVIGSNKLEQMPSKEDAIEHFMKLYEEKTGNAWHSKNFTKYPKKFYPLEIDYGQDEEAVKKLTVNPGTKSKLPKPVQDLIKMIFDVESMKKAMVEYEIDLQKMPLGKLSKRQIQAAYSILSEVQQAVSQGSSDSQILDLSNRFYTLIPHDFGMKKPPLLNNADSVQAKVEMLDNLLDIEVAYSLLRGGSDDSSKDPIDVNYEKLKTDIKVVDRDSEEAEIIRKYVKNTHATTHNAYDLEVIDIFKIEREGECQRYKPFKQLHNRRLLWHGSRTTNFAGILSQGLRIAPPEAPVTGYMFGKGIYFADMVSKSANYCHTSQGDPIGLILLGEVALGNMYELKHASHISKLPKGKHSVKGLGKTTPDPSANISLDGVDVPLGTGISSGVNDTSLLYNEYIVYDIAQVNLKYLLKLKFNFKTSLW
Series [4] addresses T2, Phosphatidylinositol 4,5-bisphosphate 3-kinase catalytic subunit alpha isoform (Homo sapiens, UniProt P42336). Description: Inhibition of PI3Kalpha (unknown origin) at 100 nM relative to control.
The subject of series [5] is MDA-MB-468. Description: Induction of apoptosis in human MDA-MB-468 cells assessed as early apoptotic cells at 2 uM measured after 72 hrs by Annexin V-FITC/propidium iodide staining based flow cytometry (reference value: 3.88%). The series is classed as functional. On the technique in general: Flow cytometry measures light scatter and fluorescence of single cells or particles in a stream.

For series [6], the system named is MDA-MB-468. Description: Inhibition of PARP1/PI3Kalpha in human MDA-MB-468 cells assessed as down regulation of BRCA1 mRNA expression at 2 uM by RT-PCR analysis.
In series [7] the test system is MDA-MB-468. Nature of the series: Induction of apoptosis in human MDA-MB-468 cells assessed as viable cells at 2 uM measured after 72 hrs by Annexin V-FITC/propidium iodide staining based flow cytometry (reference value: 95.2%). The format is functional. The conditions noted are these: read-out: Activity.
Series [8] concerns MDA-MB-468. Description: Induction of apoptosis in human MDA-MB-468 cells assessed as necrotic cells at 2 uM measured after 72 hrs by Annexin V-FITC/propidium iodide staining based flow cytometry (reference value: 0.13%). The series is classed as functional.
For series [9], the system named is MDA-MB-468. Nature of the series: Antitumor activity against human MDA-MB-468 cells xenografted in BALB/c mouse assessed as tumor growth inhibition at 50 mg/kg, ip administered every two days for 34 days relative to control. The conditions noted are these: MDA-MB-468, ip, 816 h, read-out: TGI. (In general: Xenograft models place foreign cells or tissue in a host animal.)

Series [10] concerns MDA-MB-468. Description: Inhibition of PARP1/PI3Kalpha in human MDA-MB-468 cells assessed as down regulation of BRCA2 mRNA expression at 2 uM by RT-PCR analysis.
Series [11] can be described thus: Solubility of compound at pH 7. The series is classed as physicochemical. The following applies: buffer.
Series [12] has as its system MDA-MB-468. Description: Antiproliferative activity against human MDA-MB-468 cells measured after 7 days by Celltiter-glo assay. The format is functional, cell-based. The following applies: MDA-MB-468, 168 h. The method in brief:
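MDA-MB-468 cells grown in RPMI1640 with 10% FBS at 37 °C, 5% CO2. Seeded the day before dosing, grown 12 h, then exposed to a range of concentrations for 7 days. Viability read by CellTiter-Glo luminescence after 10 min at room temperature. Inhibition % = (1 − (RLU cpd − blank)/(RLU DMSO − blank)) × 100. IC50 from nonlinear regression of normalized dose-response.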
(In general: ATP-based viability assays read luminescence as a measure of living cells.)

Series [13] deals with T1, Poly [ADP-ribose] polymerase 1. Description: Inhibition of PARP1 (unknown origin). Put shortly: (§1)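 PARP-1 and PI3Kα enzyme inhibition. IC50 taken from dose-response curves and given as mean ± SD of three independent experiments.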
Series [14] concerns the target T2, Phosphatidylinositol 4,5-bisphosphate 3-kinase catalytic subunit alpha isoform. Nature of the series: Inhibition of PI3Kalpha (unknown origin). Put shortly:
as §1

A short description of series [15]: Solubility of compound. The series is classed as physicochemical.
The subject of series [16] is MDA-MB-468. Description: Induction of apoptosis in human MDA-MB-468 cells assessed as necrotic cells at 1 uM measured after 72 hrs by Annexin V-FITC/propidium iodide staining based flow cytometry (reference value: 0.13%). The format is functional.
The subject of series [17] is MDA-MB-468. Description: Antitumor activity against human MDA-MB-468 cells xenografted in BALB/c mouse assessed as tumor growth inhibition at 27.5 mg/kg, ip administered every two days for 34 days relative to control. The conditions noted are these: MDA-MB-468, ip, 816 h, read-out: TGI.
Series [18] has as its system MDA-MB-468. Nature of the series: Induction of apoptosis in human MDA-MB-468 cells assessed as late apoptotic cells at 1 uM measured after 72 hrs by Annexin V-FITC/propidium iodide staining based flow cytometry (reference value: 0.78%). The format is functional.
Series [19] concerns MDA-MB-468. Nature of the series: Induction of apoptosis in human MDA-MB-468 cells assessed as viable cells at 1 uM measured after 72 hrs by Annexin V-FITC/propidium iodide staining based flow cytometry (reference value: 95.2%). The following applies: read-out: Activity. The format is functional.
Series [20] deals with MDA-MB-468. Description: Induction of apoptosis in human MDA-MB-468 cells assessed as early apoptotic cells at 1 uM measured after 72 hrs by Annexin V-FITC/propidium iodide staining based flow cytometry (reference value: 3.88%). The format is functional.

Each structure is given as a SMILES string. Active and inactive are the calls of the source. The rule behind the calls is not given here.

T2 sequence (P42336 whole entry, canonical isoform): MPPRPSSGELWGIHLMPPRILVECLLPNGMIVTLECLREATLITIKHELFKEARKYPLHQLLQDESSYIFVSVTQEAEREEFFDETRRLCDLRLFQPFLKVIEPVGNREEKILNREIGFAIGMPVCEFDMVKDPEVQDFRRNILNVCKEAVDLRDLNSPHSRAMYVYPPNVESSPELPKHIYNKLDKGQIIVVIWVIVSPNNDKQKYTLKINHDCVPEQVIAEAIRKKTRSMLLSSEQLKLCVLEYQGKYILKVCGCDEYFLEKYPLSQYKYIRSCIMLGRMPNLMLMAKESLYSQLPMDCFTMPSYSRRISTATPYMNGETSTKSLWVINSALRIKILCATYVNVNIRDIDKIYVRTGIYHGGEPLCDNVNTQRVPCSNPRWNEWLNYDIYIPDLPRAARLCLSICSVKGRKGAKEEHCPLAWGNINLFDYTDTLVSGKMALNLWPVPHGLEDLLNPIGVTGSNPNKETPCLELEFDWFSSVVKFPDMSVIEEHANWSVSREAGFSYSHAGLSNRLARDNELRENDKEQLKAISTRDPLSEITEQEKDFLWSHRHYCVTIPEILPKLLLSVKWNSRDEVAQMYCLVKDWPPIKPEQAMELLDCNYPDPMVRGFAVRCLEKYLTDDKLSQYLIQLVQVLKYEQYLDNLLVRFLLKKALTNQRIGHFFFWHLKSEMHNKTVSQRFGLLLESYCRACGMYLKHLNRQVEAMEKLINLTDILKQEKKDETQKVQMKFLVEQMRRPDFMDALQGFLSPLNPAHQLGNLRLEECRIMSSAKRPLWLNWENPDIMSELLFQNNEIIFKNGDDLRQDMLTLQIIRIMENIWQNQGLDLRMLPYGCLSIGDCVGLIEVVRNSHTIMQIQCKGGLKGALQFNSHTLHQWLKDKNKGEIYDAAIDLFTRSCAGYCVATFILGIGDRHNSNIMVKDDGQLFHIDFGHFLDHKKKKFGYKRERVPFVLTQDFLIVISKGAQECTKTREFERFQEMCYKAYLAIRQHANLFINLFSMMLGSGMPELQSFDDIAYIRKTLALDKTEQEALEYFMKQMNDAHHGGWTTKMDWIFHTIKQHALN

`NC(=O)c1cccc2cc(C(=O)N3CCN(c4nc(-c5cnc(NC(=O)CN6CCOCC6)cc5C(F)(F)F)nc(N5CCOCC5)n4)CC3)oc12`: the inhibition result in the series with MDA-MB-468 [1] and in the series on MDA-MB-468 [2] was “Active” in each case.

For the molecule `NC(=O)c1cccc2cc(C(=O)N3CCN(c4cc(-c5cnc(N)cc5C(F)(F)F)nc(N5CCOCC5)n4)CC3)oc12`, the inhibition in [3] turned out to be 51%; in series [4], 80%.

For the molecule `O=C(c1cc(Cc2n[nH]c(=O)c3ccccc23)ccc1F)N1CCN(C(=O)C2CC2)CC1` [OLAPARIB], the Activity with MDA-MB-468 [5] worked out at 6.6%; with MDA-MB-468 [8], 0.16%. The inhibition result in the series on MDA-MB-468 [6] and in the series on MDA-MB-468 [10] was “Active” throughout. Moreover, the viability at 2 µM in the series with MDA-MB-468 [7] came out at 91.5%. Further, the inhibition in vivo at 50 mg/kg in the series with MDA-MB-468 [9] stood at 28.5%.

Regarding `NC(=O)c1cccc2cc(C(=O)N3CCN(c4nc(N5CCOCC5)nc(-n5c(C(F)F)nc6ccccc65)n4)CC3)oc12`, the results for the inhibition in series [3] and in series [4] were 36% and 29%, respectively.

Turning to `NC(=O)c1cccc2cc(C(=O)N3CCN(c4nc(-c5ccc(N)c(F)c5)nc(N5CCOCC5)n4)CC3)oc12`, the inhibition in series [3] was 51%; in series [4], 5%.

For the molecule `NC(=O)c1cccc2cc(C(=O)N3CCN(c4cc(-n5c(C(F)F)nc6ccccc65)nc(N5CCOCC5)n4)CC3)oc12`, the inhibition in series [3] was 38%; in series [4] it was 26%.

Consider `Cl.NC(=O)c1cccc2cc(C(=O)N3CCN(c4nc(-c5cnc(N)cc5C(F)(F)F)nc(N5CCOCC5)n4)CC3)oc12`, for which the solubility in [11] was less than 100 µg/mL.

Consider `NC(=O)c1cccc2cc(C(=O)N3CCN(c4nc(-c5cnc(N)cc5C(F)(F)F)nc(N5CCOCC5)n4)CC3)oc12` [listing 1 of 2 here], for which the IC50 in the series with MDA-MB-468 [12] was 4060 nM; in series [13], 7.3 nM; in series [14] it was 39.6 nM.

With `NC(=O)c1cccc2cc(C(=O)N3CCN(c4cc(-c5cnc(N)nc5)nc(N5CCOCC5)n4)CC3)oc12`, the inhibition in [3] turned out to be 85%; in series [4] it was 60%.

`NC(=O)c1cccc2cc(C(=O)N3CCN(c4nc(-c5cnc(N)nc5)nc(N5CCOCC5)n4)CC3)oc12`: in series [15], the solubility entry is “Insoluble”. Besides, the half-inhibitory concentration (IC50) in series [13] was found to be 5.8 nM; in [14] it was 6.3 nM. Also, the inhibition worked out at 70% in series [3] and 86% in series [4].

Turning to `NC(=O)c1cccc2cc(C(=O)N3CCN(c4nc(-c5ccc6[nH]ccc6c5)nc(N5CCOCC5)n4)CC3)oc12`, the results for the inhibition in [3] and in series [4] were 62% and 8%, respectively.

Take `NC(=O)c1cccc2cc(C(=O)N3CCN(c4nc(-c5ccc(N)nc5)nc(N5CCOCC5)n4)CC3)oc12`: the IC50 in [13] was determined as 10.8 nM; in [14] it was 119 nM. In addition, the inhibition in series [3] turned out to be 61%; in series [4], 79%.

As for `NC(=O)c1cccc2cc(C(=O)N3CCN(c4nc(-c5cnc(N)cc5C(F)(F)F)nc(N5CCOCC5)n4)CC3)oc12` [listing 2 of 2 here], the inhibition worked out at 60% in series [3] and 77% in series [4].

On to `Cl.NC(=O)c1cccc2cc(C(=O)N3CCN(c4nc(-c5cnc(NC(=O)CN6CCOCC6)cc5C(F)(F)F)nc(N5CCOCC5)n4)CC3)oc12`, for which, in [11], the solubility was more than 10000 µg/mL.

Turning to `Nc1cc(C(F)(F)F)c(-c2cc(N3CCOCC3)nc(N3CCOCC3)n2)cn1` [BUPARLISIB], the results for the Activity in the series on MDA-MB-468 [16], in the series with MDA-MB-468 [18] and in the series on MDA-MB-468 [20] were 0.16%, 1.82% and 6.13%, respectively. In addition, in the series on MDA-MB-468 [17], the inhibition in vivo at 27.5 mg/kg was 33.4%. Further, the inhibition result in the series with MDA-MB-468 [1] and in the series with MDA-MB-468 [2] was “Active” throughout. In addition, the viability at 1 µM in the series with MDA-MB-468 [19] came to 91.9%. The molecule further came in with an inhibition in series [4] of 82%.

One may read the inhibition as the drop in the measured response relative to a control, in per cent. By solubility is commonly meant how much of the substance goes into solution per volume. High values mean a readily soluble substance, low ones a poorly soluble substance. As a reminder, the IC50 is the concentration that inhibits the measured activity by half. Read a high IC50 as weaker potency in that assay.

Values taken from ChEMBL document CHEMBL4732120, “Discovery of novel PARP/PI3K dual inhibitors with high efficiency against BRCA-proficient triple negative breast cancer” (Eur J Med Chem, 2021).
